The source of these data is ChEMBL document CHEMBL1153570, “Synthesis and antitubercular screening of imidazole derivatives” (2009).

A word on the MIC: it is the smallest concentration in the dilution series that meets the test's criterion for growth inhibition.

Molecules are shown by their SMILES. In brackets after ≈: the same amount, converted by molar mass.

What all share (format): functional
Assay [1] deals with Mycobacterium tuberculosis. In words: Antimycobacterial activity against Mycobacterium tuberculosis H37Rv by agar microdilution assay. The method in brief:
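H37Rv from L–J medium suspended in 0.85% saline with 0.05% Tween-80. Twofold compound dilutions in OADC-supplemented 7H10 agar slants, preincubated 24 h at 37 °C, then streaked with 5 × 10⁴ bacilli per tube. Incubated at 37 °C and growth read after 30 days against drug-free controls. MIC taken as the concentration giving complete inhibition of colonies.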

Assay [2] deals with Mycobacterium tuberculosis. Kind of assay: Antimycobacterial activity against Mycobacterium tuberculosis H37Ra after 5 days by microplate alamar blue assay. The following applies: 120 h. Put shortly: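 Log-phase M. tuberculosis H37Ra diluted to final OD550 0.05 in Sauton's medium. Compounds in DMSO, twofold dilutions from […]. Incubated at 37 °C/5% CO2 for 5 days, alamar blue added on day 5, incubated overnight. Fluorescence read-out.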
(Alamar Blue is a resazurin reagent that responds to reducing activity.)

Assay [3] has as its system Mycobacterium tuberculosis. In words: Antitubercular activity against Mycobacterium tuberculosis H37Rv after 5 to 8 days by BACTEC radiometric assay. The method in brief:
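H37Rv from L–J slants homogenized with glass beads and adjusted to McFarland 1. Primary inoculum grown in BACTEC 12B vial to GI 500–700, then 0.1 ml added to 4 ml 12B broth containing compound. A 1:100-inoculum control vial was included. Incubated at 37 °C with daily GI readings; read one more day after the 1:100 control reached GI 30.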

Regarding `c1ccc(Cn2cnc3ccccc32)cc1`, the minimum inhibitory concentration (MIC) in assay [1] and in assay [2] was more than 12.5 µg/mL throughout.
As to `Clc1ccc(Cn2ccnc2)cc1Cl`, the MIC in assay [2] is more than 12.5 µg/mL.
Regarding `CCCCCCNC(=O)Cn1ccnc1`, the figures for the minimum inhibitory concentration (MIC) in assay [1] and in assay [2] were more than 12.5 µg/mL and 25 µg/mL (≈ 119 µM), respectively.
For `CCOC(=O)CCn1ccnc1`, the MIC in assay [1] is more than 12.5 µg/mL.
Take `c1cn(CCCCCn2ccnc2)cn1`: the MIC in assay [1] and in assay [2] was more than 12.5 µg/mL each time.
For `CCOC(=O)Cn1ccnc1`, the MIC in assay [1] was more than 6.25 µg/mL; in assay [2] it was more than 12.5 µg/mL.
For the compound `C=CCc1cnc(CCC)n1CCCn1ccnc1CCC`, the MIC in assay [1] is 25 µg/mL (≈ 83.2 µM); in assay [2], more than 12.5 µg/mL.
On to `c1cn(CCCn2ccnc2)cn1`, for which the MIC in assay [1] and in assay [2] was more than 12.5 µg/mL each time.
`CCCc1nccn1C(CC(=O)OCC)C1O[C@H]2OC(C)(C)O[C@H]2[C@@H]1OC` (stereo not given in full): the MIC in assay [1] and in assay [2] was 25 µg/mL (≈ 65.4 µM) each time.
As to `CCCCCCCNC(=O)Cn1ccnc1`, the MIC in assay [1] and in assay [2] was more than 12.5 µg/mL each time.
With `CCCCNC(=O)Cn1ccnc1`, the MIC in assay [1] and in assay [2] was more than 12.5 µg/mL throughout.
As for `OCCn1ccnc1`, the MIC in assay [1] and in assay [2] was more than 12.5 µg/mL in each case.
Take `CCOC(=O)CC(C1O[C@H]2OC(C)(C)O[C@H]2[C@@H]1OC)n1ccnc1` (stereo not given in full): the MIC in assay [1] and in assay [2] was 25 µg/mL (≈ 73.4 µM) each time.
For `c1ccc(CNCCn2ccnc2)cc1`, the MIC in assay [1] and in assay [2] was 12.5 µg/mL (≈ 62.1 µM) in each case.
With `CCOC(=O)CC(C1O[C@H]2OC(C)(C)O[C@H]2[C@@H]1OCc1ccccc1)n1ccnc1` (stereo not given in full), the MIC in assay [1] and in assay [2] was 50 µg/mL (≈ 120 µM) each time.
Regarding `CCCc1nccn1CCCn1ccnc1CCC`, the minimum inhibitory concentration (MIC) in assay [3] was 6.25 µg/mL (≈ 24 µM); in assay [2], more than 12.5 µg/mL.
For `O=C(Cn1ccnc1)NCc1ccccc1`, the MIC in assay [1] and in assay [2] was more than 12.5 µg/mL in each case.
For `CCCc1nccn1C(CC(=O)OCC)C1O[C@H]2OC(C)(C)O[C@H]2[C@@H]1OCc1ccccc1` (stereo not given in full), the MIC in assay [1] and in assay [2] was 50 µg/mL (≈ 109 µM) in each case.
Take `Clc1ccc(Cn2cnc3ccccc32)cc1Cl`: the MIC in assay [1] and in assay [2] was more than 12.5 µg/mL throughout.
For the compound `CC[C@@H](CO)NCCN[C@@H](CC)CO` [ETHAMBUTOL], the MIC in assay [1] and in assay [2] was 1.5 µg/mL (≈ 7.34 µM) in each case.
`NNC(=O)c1ccncc1` [ISONIAZID]: the MIC in assay [1] and in assay [2] was 0.65 µg/mL (≈ 4.74 µM) each time.
